Results reported in ChEMBL document CHEMBL4196121, “Meridianin D Analogues Display Antibiofilm Activity against MRSA and Increase Colistin Efficacy in Gram-Negative Bacteria” (ACS Med Chem Lett, 2018).
Converted amounts (≈) assume the structure as drawn. The source made the active and inactive calls. The rule behind the calls is not given here.

Experiments:
Escherichia coli [1] = test: Antibacterial activity against Escherichia coli ATCC 25922 after 16 hrs by broth microdilution assay; assay type: organism-based
Klebsiella pneumoniae [2] = test: Antibacterial activity against Klebsiella pneumoniae isolate B9 after 16 hrs by broth microdilution assay; conditions: in vivo
Acinetobacter baumannii [3] = test: Antibacterial activity against Acinetobacter baumannii ATCC 19606 after 16 hrs by broth microdilution assay; assay type: organism-based, ATCC 19606 = CIP 70.34 = JCM 6841
Acinetobacter baumannii [4] = test: Antibacterial activity against Acinetobacter baumannii isolate 4106 after 16 hrs by broth microdilution assay; assay type: organism-based
Acinetobacter baumannii [5] = test: Antibacterial activity against Acinetobacter baumannii ATCC 17978 after 16 hrs by broth microdilution assay; assay type: organism-based
Escherichia coli [6] = test: Antibacterial activity against Escherichia coli ATCC 25922 expressing mcr1 gene after 16 hrs by broth microdilution assay; assay type: organism-based; conditions: in vitro
Acinetobacter baumannii [7] = test: Antibacterial activity against Acinetobacter baumannii ATCC 17978 expressing mcr1 gene after 16 hrs by broth microdilution assay; assay type: organism-based; conditions: in vitro
Staphylococcus aureus [8] = test: Inhibition of biofilm formation in methicillin-resistant Staphylococcus aureus ATCC 43300 after 24 hrs by crystal violet staining based method; assay type: functional, organism-based; conditions: for IC50: ATCC 43300, 24 h
Method in brief: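 Read-out is the IC50, taken as the compound concentration that inhibits 50% of MRSA 43300 biofilm formation.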

Klebsiella pneumoniae [9] = test: Antibacterial activity against Klebsiella pneumoniae isolate C3 after 16 hrs by broth microdilution assay
Acinetobacter baumannii [10] = test: Antibacterial activity against Acinetobacter baumannii isolate 5075 after 16 hrs by broth microdilution assay; assay type: organism-based
Klebsiella pneumoniae [11] = test: Antibacterial activity against Klebsiella pneumoniae ATCC 2146 expressing NDM1 gene after 16 hrs by broth microdilution assay; assay type: organism-based
Acinetobacter baumannii [12] = test: Antibacterial activity against Acinetobacter baumannii isolate 3941 after 16 hrs by broth microdilution assay; assay type: organism-based
Escherichia coli [13] = test: Potentiation of colistin-induced antimicrobial activity against Escherichia coli ATCC 25922 assessed as fold reduction in colistin MIC after 16 hrs by broth microdilution assay; assay type: functional
Method in brief: (§1)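 Analogue at a fixed 60 μM unless otherwise noted, combined with colistin against the Gram-negative strain. Potentiation is read as the fold reduction in colistin MIC relative to colistin alone. A. baumannii 3941/4106 and K. pneumoniae C3/B9 are primary clinical isolates with genomically encoded colistin resistance.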

Acinetobacter baumannii [14] = test: Potentiation of colistin-induced antimicrobial activity against Acinetobacter baumannii ATCC 17978 assessed as fold reduction in colistin MIC after 16 hrs by broth microdilution assay; assay type: functional; method in brief: as §1
Acinetobacter baumannii [15] = test: Potentiation of colistin-induced antimicrobial activity against Acinetobacter baumannii ATCC 19606 assessed as fold reduction in colistin MIC after 16 hrs by broth microdilution assay; assay type: functional, ATCC 19606 = CIP 70.34 = JCM 6841; method in brief: as §1
Staphylococcus aureus [16] = test: Antibacterial activity against methicillin-resistant Staphylococcus aureus ATCC 43300 after 16 hrs by broth microdilution assay; assay type: functional; conditions: for MIC: ATCC 43300, 16 h
Staphylococcus aureus [17] = test: Antibiofilm activity against methicillin-resistant Staphylococcus aureus ATCC 43300 assessed induction of dispersion of preformed biofilm after 24 hrs by crystal violet staining based method; assay type: functional, organism-based; conditions: ATCC 43300, 24 h
Staphylococcus aureus [18] = test: Potentiation of vancomycin-induced antibacterial activity against methicillin-resistant Staphylococcus aureus ATCC 43300 assessed as dispersion of preformed biofilm after 24 hrs by crystal violet staining based method; assay type: functional, organism-based; conditions: ATCC 43300, 24 h
Klebsiella pneumoniae [19] = test: Potentiation of colistin-induced antimicrobial activity against Klebsiella pneumoniae isolate B9 after 16 hrs in presence of 0.01% triton X-100 by broth microdilution assay; assay type: functional, organism-based
Acinetobacter baumannii [20] = test: Potentiation of colistin-induced antimicrobial activity against Acinetobacter baumannii isolate 4106 after 16 hrs in presence of 0.01% triton X-100 by broth microdilution assay; assay type: functional, organism-based

SMILES	MIC (Escherichia coli [1]) [µM]	MIC (Klebsiella pneumoniae [2]) [µM]	MIC (Acinetobacter baumannii [3]) [µM]	MIC (Acinetobacter baumannii [4]) [µM]	MIC (Acinetobacter baumannii [5]) [µM]	MIC (Escherichia coli [6]) [µM]	MIC (Acinetobacter baumannii [7]) [µM]	IC50 (Staphylococcus aureus [8]) [µM]	MIC (Klebsiella pneumoniae [9]) [µM]	MIC (Acinetobacter baumannii [10]) [µM]	MIC (Klebsiella pneumoniae [11]) [µM]	MIC (Acinetobacter baumannii [12]) [µM]	also measured
Cl.Nc1nccc(-c2c[nH]c3ccc(F)cc23)n1	> 200	> 200	> 200	> 200	> 200	> 200	> 200	> 100	> 200	> 200	> 200	> 200	–
Cl.Nc1nccc(-c2c[nH]c3ccc(Cl)cc23)n1	> 200	> 200	> 200	> 200	> 200	> 200	> 200	–	> 200	> 200	> 200	> 200	Activity (Staphylococcus aureus [8]): inactive
CC(C)Cn1cc(-c2ccnc(N)n2)c2cc(Br)ccc21.Cl	> 200	> 200	> 200	> 200	> 200	> 200	> 200	> 100	> 200	> 200	> 200	> 200	fold change (FC) (Escherichia coli [13]): 16; fold change (FC) (Acinetobacter baumannii [14]): 16; fold change (FC) (Acinetobacter baumannii [15]): 16
Cl.Nc1nccc(-c2c[nH]c3cc(F)ccc23)n1	> 200	> 200	> 200	> 200	> 200	> 200	> 200	> 100	> 200	> 200	> 200	> 200	–
CCn1cc(-c2ccnc(N)n2)c2ccc(Br)cc21.Cl	> 200	> 200	> 200	> 200	> 200	> 200	> 200	64	> 200	> 200	> 200	> 200	MIC (Staphylococcus aureus [16]): 200 µM
Nc1nccc(-c2c[nH]c3c(Br)cccc23)n1	–	–	–	–	–	–	–	99.8	–	–	–	–	–
Nc1nccc(-c2c[nH]c3cccc(Br)c23)n1	–	–	–	–	–	–	–	> 100	–	–	–	–	–
Cl.Nc1nccc(-c2c[nH]c3ccc(I)cc23)n1	> 200	> 200	> 200	> 200	> 200	> 200	> 200	49.3	> 200	> 200	> 200	> 200	MIC (Staphylococcus aureus [16]): 200 µM
CCNc1nccc(-c2cn(C)c3cc(Br)ccc23)n1.Cl	> 200	> 200	> 200	> 200	> 200	> 200	> 200	–	> 200	> 200	> 200	> 200	Activity (Staphylococcus aureus [8]): inactive
Cl.Nc1nccc(-c2c[nH]c3cc(I)ccc23)n1	> 200	> 200	> 200	> 200	> 200	> 200	> 200	42.5	> 200	> 200	> 200	> 200	MIC (Staphylococcus aureus [16]): > 200 µM
CC(C)Cn1cc(-c2ccnc(N)n2)c2ccc(Br)cc21.Cl	> 200	> 200	> 200	> 200	> 200	> 200	> 200	> 100	> 200	> 200	> 200	> 200	–
Nc1nccc(-c2c[nH]c3ccc(Br)cc23)n1	–	–	–	–	–	–	–	17.9	–	–	–	–	EC50 (Staphylococcus aureus [17]): 138 µM; EC50 (Staphylococcus aureus [18]): 92.1 µM; MIC (Staphylococcus aureus [16]): 200 µM (≈ 57.8 µg/mL)
Cc1ccc(S(=O)(=O)n2cc(C(=O)/C=C/N(C)C)c3ccc(I)cc32)cc1	–	–	–	–	–	–	–	–	–	–	–	–	Activity (Staphylococcus aureus [8]): Active
CCCCCn1cc(-c2ccnc(N)n2)c2cc(Br)ccc21.Cl	> 200	> 200	> 200	> 200	> 200	> 200	> 200	> 100	> 200	> 200	> 200	> 200	–
CCn1cc(-c2ccnc(N)n2)c2cc(Br)ccc21.Cl	> 200	> 200	> 200	> 200	> 200	> 200	> 200	66.2	> 200	> 200	> 200	> 200	MIC (Staphylococcus aureus [16]): 200 µM
Nc1nccc(-c2c[nH]c3ccccc23)n1	–	–	–	–	–	–	–	> 100	–	–	–	–	Activity (Klebsiella pneumoniae [19]): inactive; Activity (Staphylococcus aureus [16]): inactive; Activity (Acinetobacter baumannii [20]): inactive
Cc1ccc2[nH]cc(-c3ccnc(N)n3)c2c1.Cl	> 200	> 200	> 200	> 200	> 200	> 200	> 200	> 100	> 200	> 200	> 200	> 200	Activity (Klebsiella pneumoniae [19]): inactive; Activity (Staphylococcus aureus [16]): inactive; Activity (Acinetobacter baumannii [20]): inactive
CCCCn1cc(-c2ccnc(N)n2)c2ccc(Br)cc21.Cl	> 200	> 200	> 200	> 200	> 200	> 200	> 200	> 100	> 200	> 200	> 200	> 200	–
Cl.Cn1cc(-c2ccnc(N)n2)c2ccc(Br)cc21	> 200	> 200	> 200	> 200	> 200	> 200	> 200	59.6	> 200	> 200	> 200	> 200	MIC (Staphylococcus aureus [16]): 200 µM
Cl.Nc1nccc(-c2cn(Cc3ccccc3)c3ccc(Br)cc23)n1	> 200	> 200	> 200	> 200	> 200	> 200	> 200	–	> 200	> 200	> 200	> 200	–
Cl.Cn1cc(-c2ccnc(N)n2)c2cc(Br)ccc21	> 200	> 200	> 200	> 200	> 200	> 200	> 200	> 100	> 200	> 200	> 200	> 200	–
Cc1ccc(S(=O)(=O)n2cc(C(=O)/C=C/N(C)C)c3ccc(F)cc32)cc1	–	–	–	–	–	–	–	–	–	–	–	–	Activity (Staphylococcus aureus [8]): Active
CCCn1cc(-c2ccnc(N)n2)c2ccc(I)cc21.Cl	> 200	> 200	> 200	> 200	> 200	> 200	> 200	–	> 200	> 200	> 200	> 200	Activity (Staphylococcus aureus [8]): inactive
